Compound activity: PubChem, Broad Institute
CAL PDZ FP-1: CAL PDZ peptide-binding inhibitors, primary screen, biochemical, fluorescence polarization, Cer-tagged CAL PDZ, HTS | Golgi-associated PDZ and coiled-coil motif-containing protein (Homo sapiens), Q9HD26 | purified CAL PDZ, TMR-peptide fluorescence polarization, 1 h | inhibition, % at 20 µM | 330,000 compounds, 0.02% hits;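 active = highest replicate inhibition of at least 40%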;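 also: plate controls were DMSO neutral control wells for no effect and unlabeled competitor peptide control wells for full effect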
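Material: tagged CAL PDZ domain; buffer or medium: 25 mM sodium phosphate pH 7.4, 150 mM NaCl, TCEP, IgG, Thesit; compound dosing: single point, 20 µM; schedule: 1 h incubation at room temperature before polarization reading; measured by: FP readout, S and P plane fluorescence; read-out basis: percent inhibition from loss of millipolarization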
Vif inh: HIV Vif self-association inhibitors, primary screen, imaging, HEK293T, single point; HEK293T cells, Vif self-association by quenched fluorescence, 24 h; inhibition, % at 7.49 µM; 340,000 compounds, 0.35% hits; in the data active = inhibition above about 50%, passing the limit was not always enough; inconclusive = no clear call, values can overlap the other calls; inactive = below about 31%
CDK5 p35 inh: inhibitors of human CDK5/p35 kinase, primary screen, biochemical, single concentration. 330,000 compounds, 0.01% hits. AID 488839, 2010. inhibition, % at 10 µM. Recombinant CDK5/p35, ADP-Glo luminescence, 60 min;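 active = highest replicate inhibition of at least 50% and at least 75% of replicates reaching 50%; inconclusive = only one of the two criteria met; inactive = both criteria failed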;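 also: plate controls were DMSO neutral control for no effect and GW8510 at 10 µM for full effect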
Target sequence (Q00535 whole entry, looked up): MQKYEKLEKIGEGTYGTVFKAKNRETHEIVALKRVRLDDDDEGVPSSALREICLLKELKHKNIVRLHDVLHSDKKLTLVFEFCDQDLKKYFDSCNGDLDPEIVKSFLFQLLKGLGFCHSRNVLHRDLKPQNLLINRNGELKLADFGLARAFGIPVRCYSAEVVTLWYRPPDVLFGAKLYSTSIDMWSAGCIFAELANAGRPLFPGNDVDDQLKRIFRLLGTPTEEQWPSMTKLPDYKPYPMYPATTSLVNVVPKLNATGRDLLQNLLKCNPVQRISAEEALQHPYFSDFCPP
Target sequence (Q15078 whole entry, looked up): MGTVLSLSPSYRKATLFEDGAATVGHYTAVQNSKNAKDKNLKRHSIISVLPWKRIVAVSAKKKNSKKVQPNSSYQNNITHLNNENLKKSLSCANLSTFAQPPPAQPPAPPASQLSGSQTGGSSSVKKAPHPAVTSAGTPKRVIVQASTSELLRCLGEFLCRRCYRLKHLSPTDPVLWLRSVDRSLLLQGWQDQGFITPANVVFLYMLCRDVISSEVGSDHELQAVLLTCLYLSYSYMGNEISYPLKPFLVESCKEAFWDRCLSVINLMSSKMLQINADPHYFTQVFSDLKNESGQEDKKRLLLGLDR
PvdQ inh: P. aeruginosa PvdQ acylase inhibitors, primary screen, biochemical, fluorescence, plate reader and imaging, single point; PvdQ acylase [Pseudomonas aeruginosa LESB58]; inhibition, % at 10 µM; purified PvdQ acylase; 340,000 compounds, 0.063% hits; AID 488965, 2010; in the data active = inhibition above about 30%, passing the limit was not always enough; inconclusive = no clear call, values can overlap the other calls;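 also: 0% = vehicle neutral wells and 100% = reference inhibitor wells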
Glyco luc inh: increase of ERlucT glycosylation luciferase signal, primary screen, N-linked glycosylation inhibitor project, D54 ERlucT cells, luminescence, set 2 | D54 ERlucT glycosylation luciferase reporter, 24 h; percent of 100 nM tunicamycin response | reporter increase, % at 12.5 µM | 360,000 compounds, 0.23% hits;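 active = mean luciferase reporter signal, scaled so untreated is 0 and the glycosylation-blocking control 100, at or above a set limit in every replicate; inconclusive = mean reaches the limit but not every replicate does; inactive = mean below the limit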;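 also: luciferase carries N-glycosylation sites so blocking glycosylation raises the light; 0% = median of neutral control wells and 100% = median of 100 nM tunicamycin wells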
CAL PDZ FP-2: untagged CAL PDZ binding inhibitors, primary screen, biochemical, fluorescence polarization, HTS; Golgi-associated PDZ and coiled-coil motif-containing protein (Homo sapiens), Q9HD26; purified CAL PDZ, TMR-peptide fluorescence polarization, 1 h; inhibition, % at 24.9 µM; 300,000 compounds, 0.92% hits;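 active = mean inhibition of at least 30% with at least half of replicates also reaching 30%; inconclusive = no clear call, values can overlap the other calls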;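 also: 0% = DMSO neutral control and 100% = excess unlabeled competitor peptide PRC23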
* hit, by the source's call; u = inconclusive; x = no result shown. Rows were chosen to be rich in hits. Some 1.4% of all compounds tested hit in one or more screens of this group.

SMILES	CAL PDZ FP-1	Vif inh	CDK5 p35 inh	PvdQ inh	Glyco luc inh	CAL PDZ FP-2
C=CCn1c(O)c(C(C)=Nc2ccc(C(=O)O)cc2)c(=O)[nH]c1=O	0	2	-2	-11	-1	82*
Cc1ccc(N2C(=O)NC(=O)/C(=C\C=C\c3ccco3)C2=O)cc1C	-1	5	0	7	47*	-4
CCn1c(O)c(C=NCc2cccs2)c(=O)[nH]c1=O	0	0	0	-5	5	51*
CC1=Nc2ccccc2/C1=C/c1c(O)[nH]c(=O)[nH]c1=O	0	u	0	-12	1	x
NNc1n[nH]c(=S)n1N	1	5	1	-7	2	-2
O=[N+]([O-])c1ccc(N2CCOCC2)c2ccncc12	-1	-1	2	-4	3	1
COc1ccc(CC2C(=O)NC(C)C(=O)N(C)C3C(=O)N(C)C(Cc4ccc(O)c(c4)Oc4ccc(cc4)C3O)C(=O)NC(C)C(=O)NC(C)C(=O)N2C)cc1 (stereo not given)	0	-7	1	-23	-18	-3
COc1ccc(Cl)cc1C(=O)C1CCCN(Cc2cnc(C)s2)C1 (stereo not given)	0	-32	1	-5	0	-3
CC1(CCl)CN1S(=O)(=O)c1ccccc1 (stereo not given)	1	-1	-8	-5	10	-2
COC(=O)C1=C(c2ccc3ccccc3c2)C[C@@H]2CC[C@H]1N2C(=O)N1CCCC1	0	-5	-1	3	-3	-2
CCn1c(=O)cc(OCC(=O)N2CCN(Cc3ccc4c(c3)OCO4)CC2)c2ccccc21	-3	67*	-1	0	5	-3
C=CC1CN2CCC1CC2C(OC(C)=O)c1ccnc2ccc(OC)cc12 (stereo not given)	-1	-5	-1	-10	0	58*
Cc1ccc2c(C)c3ccc4ccccc4c3c[n+]2c1	-2	-18	-1	-10	37*	38*
CCCCOC(=O)c1ccccc1C(=O)OCCCC	0	6	1	-7	0	42*
COC(=O)C1=C(c2cc3ccccc3o2)C[C@@H]2CC[C@H]1N2C(=O)N1CCOCC1	0	4	0	-13	36*	2
CC(=O)C1(c2ccccc2)CCN(C(=O)C2CCC(=O)N(CCc3cccc(F)c3)C2)CC1 (stereo not given)	0	-5	0	-4	3	-3
CC(Cc1ccccc1)NC(=O)Cc1ccc([N+](=O)[O-])cc1 (stereo not given)	1	2	0	-11	3	30*
O=C1NC(=O)N(Cc2ccccc2)C(=O)/C1=C\C=C\c1ccco1	-1	39	-1	-9	u	-3
CC[C@H]1CN2CCC1C[C@@H]2[C@H](O)c1ccnc2ccc(OC)cc12 (stereo not given in full)	-1	-9	0	-7	-3	5
Cc1ccc(-n2c(O)c(C=NC3CCCC3)c(=O)[nH]c2=O)c(C)c1	0	3	0	-16	-1	49*
CCC(CO)(C(=O)OC1CC2CCC(C1)N2C)c1ccccc1 (stereo not given)	-1	-10	2	-1	0	x
C1CN(P2(N3CC3)=NP(N3CC3)(N3CC3)=NP(N3CC3)(N3CC3)=N2)CCO1 (stereo not given)	x	1	x	x	1	x
O=C1NC(=O)N(c2ccccc2)C(=O)/C1=C/C=C/c1ccco1	-3	21	-2	-15	29*	-1
CN(C)c1ccc(/C=C/C=C2/C(=O)NC(=O)N(c3ccccc3)C2=O)cc1	-1	25	3	13	1	-5
CCOC(=O)c1ccccc1N	0	14	0	-5	0	7
SMILES	CAL PDZ FP-1	Vif inh	CDK5 p35 inh	PvdQ inh	Glyco luc inh	CAL PDZ FP-2
O=C1NC(=O)N(Cc2ccco2)C(=O)/C1=C/C=C/c1ccco1	1	8	-4	5	36*	5
O=c1[nH]c(O)c(/C=C2/C=CC(c3cc(Cl)ccc3Cl)=N2)c(=O)[nH]1	-1	-3	2	1	49*	-6
O=P(Oc1ccc(-c2ccccc2)cc1)(N1CC1)N1CC1	6	13	-1	-6	-2	-10
Cc1ccc(N2C(=O)NC(=O)/C(=C\C=C\c3ccco3)C2=O)cc1	-1	x	-2	-12	42*	-7
Cc1cccc(N2C(=O)NC(=O)/C(=C\C=C\c3ccco3)C2=O)c1	0	15	-1	5	42*	2
CCN1CCN(C(=O)COc2cc(=O)n(CC)c3ccccc23)CC1	0	31	1	1	6	0
CCC(C)N1C(=O)/C(=C\c2cc3c4c(c2)CCCN4CCC3)C(=O)NC1=S (stereo not given)	0	-18	x	-5	-2	65*
COc1ccc(C(CC(C)=O)c2c(O)c3ccccc3oc2=O)cc1OC (stereo not given)	x	6	x	x	1	x
O=[N+]([O-])c1ccc(Nc2ccccc2)cc1	-1	2	4	12	-4	-3
CN1C(=O)/C(=C/C=C/c2ccco2)C(=O)NC1=S	-4	u	-11	9	0	-3
CN1C(=O)C(=Cc2sc(=O)n(-c3ccccc3)c2N(C)C)C(=O)N(C)C1=O	-2	11	2	-17	29*	x
CCC(C)N1C(=O)/C(=C\c2ccc(N3CCCCCC3)cc2)C(=O)NC1=S (stereo not given)	-1	1	2	22	2	x
Cc1ccc(N2C(=O)NC(=O)C(CCc3ccccn3)(Cc3ccc(F)cc3)C2=O)cc1 (stereo not given)	x	-2	-2	-13	-1	0
COC(=O)C1=C(c2ccc3ccccc3c2)C[C@@H]2CC[C@H]1N2C(=O)N1CCOCC1	-1	-16	0	1	3	-5
CC1(C)NC(=S)C(C)(C)N1N=O	1	10	-1	-4	0	1
CCS(=O)(=O)Nc1cccc(C(=C2CCCCC2)c2cnc[nH]2)c1	0	69*	-1	-13	11	4
C=CCn1c(O)c(C(CC)=NCC2CCCO2)c(=O)[nH]c1=O (stereo not given)	-1	1	1	-15	2	-7
Cc1cc(OC(C)C(=O)NCc2ccncc2)c2c3c(c(=O)oc2c1)CCC3 (stereo not given)	-1	-3	1	-7	6	31*
